In ChEMBL document CHEMBL3272112, “Cycloalkanones. 8. Hypocholesterolemic activity of long-chain ketones related to pentadecanone” (J Med Chem, 1976):

How the values were obtained:
Rattus norvegicus [1] = species: Rattus norvegicus; test: Disruption of rat liver cell membrane assessed as unlysed cells at 10 mg per gram of tissue measured at 1 hr (reference value: 90 +/- 4%); format: functional
Procedure, shortened: (§1)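 Rat liver 10% homogenate in 0.25 M sucrose + 0.001 M EDTA, pH 7.2, incubated at 37°C with Hanke's buffer pH 7.2 and drug suspended in 1% CMC (dose as mg drug per g wet liver); turbidity read as absorbance at 660 nm over 0–4 hr, falling absorbance taken as lysis; expressed as % unlysed cells; vehicle 1% CMC control.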

Rattus norvegicus [2] = species: Rattus norvegicus; test: Disruption of rat liver cell membrane assessed as unlysed cells at 10 mg per gram of tissue measured at 15 mins (reference value: 91 +/- 6%); format: functional; procedure, shortened: as §1
Rattus norvegicus [3] = test: Hypocholesterolemic activity in Sprague-Dawley rat assessed as serum cholesterol level at 20 mg/kg/day, po administered via intubation measured on day 16 by Liebermann-Burchard method relative to control; format: functional
Procedure, shortened: (§2)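 Male Sprague-Dawley rats given compound homogenized in 1% CMC once daily at 11:00 a.m. by oral intubation needle (0.2 cc), doses calculated on weekly body weights; tail-vein blood drawn 24 h after last dose; nonhemolyzed serum (30 μ) assayed by modified Liebermann-Burchard method; N = 8; % of control, mean ± SD; Student's t test.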

Rattus norvegicus [4] = test: Hypocholesterolemic activity in Sprague-Dawley rat assessed as serum cholesterol level at 5 mg/kg/day, po administered via intubation measured on day 16 by Liebermann-Burchard method relative to control; format: functional; procedure, shortened: as §2
Rattus norvegicus [5] = test: Hypocholesterolemic activity in Sprague-Dawley rat assessed as serum cholesterol level at 10 mg/kg/day, po administered via intubation measured on day 16 by Liebermann-Burchard method relative to control; format: functional; procedure, shortened: as §2
Rattus norvegicus [6] = test: Toxicity in Sprague-Dawley rat assessed as food intake at 1 mg/kg/day measured after 2 weeks (reference value: 24.8 +/- 1.1 g/day); format: organism-based; details: in vivo, 336 h
Rattus norvegicus [7] = test: Hypocholesterolemic activity in Sprague-Dawley rat assessed as serum cholesterol level at 50 mg/kg/day, po administered via intubation measured on day 16 by Liebermann-Burchard method relative to control; format: functional; procedure, shortened: as §2
Rattus norvegicus [8] = species: Rattus norvegicus; test: Disruption of rat liver lysosomal membrane assessed as free acid phosphatase activity at 10 mg per gram of tissue measured after 1 hr (reference value: 100 +/- 16%); format: functional, tissue-based
Procedure, shortened: (§3)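 10% rat liver homogenate incubated with Hanke's buffer pH 7.2 and drug suspension in 1% CMC in a shaker at 37°C; aliquot removed after 1 hr and percent free (unbound) acid phosphatase activity determined as an index of lysosomal membrane rupture.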

Rattus norvegicus [9] = test: Hypocholesterolemic activity in Sprague-Dawley rat assessed as serum cholesterol level at 5 mg/kg/day, po administered via intubation measured on day 10 by Liebermann-Burchard method relative to control; format: functional; procedure, shortened: as §2
Rattus norvegicus [10] = test: Uterotrophic activity in ovariectomized weaned Sprague-Dawley rat assessed as uterine weight at 10 mg/kg/day measured after 3 days (reference value: 100 +/- 15%); format: ADME, organism-based, Uterus; details: in vivo, 72 h
Procedure, shortened: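 Weaned rats were ovariectomized and left untreated for 3 days. They were then dosed for 3 days with 17-ethinylestradiol 10 µg/kg/day or test compound 10 mg/kg/day, with 1% CMC as the vehicle control. Rats were then killed and the uterus removed, trimmed and weighed. Results are % of control uterine weight, mean ± SD; N = 7; Student's t test.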

Rattus norvegicus [11] = test: Toxicity in Sprague-Dawley rat assessed as atrophy of testis at 10 mg/kg/day administered for 16 days measured on day 16 post last dose; format: organism-based; details: in vivo, 384 h
Rattus norvegicus [12] = species: Rattus norvegicus; test: Disruption of rat liver cell membrane assessed as unlysed cells at 25 mg per gram of tissue measured at 15 mins (reference value: 91 +/- 6%); format: functional; procedure, shortened: as §1
Rattus norvegicus [13] = test: Toxicity in Sprague-Dawley rat assessed as estrogenic activity at 10 mg/kg/day; format: organism-based; details: in vivo
Procedure, shortened: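 Weaned rats ovariectomized, left 3 days, then given 10 mg/kg/day test compound (or 10 μg/kg/day 17-ethinylestradiol as reference) for 3 days; killed, uterus removed, trimmed and weighed; expressed as % uterine weight of 1% CMC control, mean ± SD; Student's t test.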

Rattus norvegicus [14] = species: Rattus norvegicus; test: Disruption of rat liver cell membrane assessed as unlysed cells at 5 mg per gram of tissue measured at 15 mins (reference value: 91 +/- 6%); format: functional; procedure, shortened: as §1
Rattus norvegicus [15] = test: Toxicity in Sprague-Dawley rat assessed as effect on lipid level in liver at 10 mg/kg/day measured after 16 days (reference value: 100 +/- 13%); format: organism-based; details: in vivo, 384 h
Rattus norvegicus [16] = test: Toxicity in Sprague-Dawley rat assessed as increase in body weight at 5 mg/kg/day administered for 16 days measured on day 16 post last dose (reference value: 195 +/- 16%); format: organism-based; details: in vivo, 384 h
Rattus norvegicus [17] = test: Hypocholesterolemic activity in Sprague-Dawley rat assessed as serum cholesterol level at 5 mg/kg/day, po administered via intubation measured on day 4 by Liebermann-Burchard method relative to control; format: functional; procedure, shortened: as §2
Rattus norvegicus [18] = test: Hypocholesterolemic activity in Sprague-Dawley rat assessed as serum cholesterol level at 1 mg/kg/day, po administered via intubation measured on day 10 by Liebermann-Burchard method relative to control; format: functional; procedure, shortened: as §2
Rattus norvegicus [19] = test: Hypocholesterolemic activity in Sprague-Dawley rat assessed as serum cholesterol level at 50 mg/kg/day, po administered via intubation measured on day 4 by Liebermann-Burchard method relative to control; format: functional; procedure, shortened: as §2
Rattus norvegicus [20] = test: Effect on serum triglyceride level in Sprague-Dawley rat at 20 mg/kg/day measured on day 14 (reference value: 100 +/- 21%); format: functional
Rattus norvegicus [21] = test: Effect on serum triglyceride level in Sprague-Dawley rat at 10 mg/kg/day measured on day 16 (reference value: 100 +/- 21%); format: functional
Rattus norvegicus [22] = species: Rattus norvegicus; test: Disruption of rat liver cell membrane assessed as unlysed cells at 25 mg per gram of tissue measured at 4 hrs (reference value: 17 +/- 4%); format: functional; procedure, shortened: as §1
Rattus norvegicus [23] = test: Toxicity in Sprague-Dawley rat assessed as food intake at 50 mg/kg/day measured after 2 weeks (reference value: 24.8 +/- 1.1 g/day); format: organism-based; details: in vivo, 336 h
Rattus norvegicus [24] = species: Rattus norvegicus; test: Disruption of rat liver lysosomal membrane assessed as free acid phosphatase activity at 25 mg per gram of tissue measured after 1 hr (reference value: 100 +/- 16%); format: functional, tissue-based; procedure, shortened: as §3
Rattus norvegicus [25] = test: Toxicity in Sprague-Dawley rat assessed as atrophy of epididymis at 10 mg/kg/day administered for 16 days measured on day 16 post last dose; format: organism-based; details: in vivo, 384 h
Rattus norvegicus [26] = test: Toxicity in Sprague-Dawley rat assessed as increase in epididymis and vas deferens weight at 10 mg/kg/day administered for 16 days measured on day 16 post last dose relative to total body weight (reference value: 0.22 +/- 0.04%); format: organism-based; details: in vivo, 384 h
Rattus norvegicus [27] = test: Toxicity in Sprague-Dawley rat assessed as change in kidney weight at 10 mg/kg/day administered for 16 days measured on day 16 post last dose relative to total body weight (reference value: 0.91 +/- 0.10%); format: organism-based; details: in vivo, 384 h
Rattus norvegicus [28] = species: Rattus norvegicus; test: Disruption of rat liver cell membrane assessed as unlysed cells at 5 mg per gram of tissue measured at 30 mins (reference value: 93 +/- 7%); format: functional; procedure, shortened: as §1
Rattus norvegicus [29] = test: Toxicity in Sprague-Dawley rat assessed as increase in body weight at 10 mg/kg/day measured on day 16 (reference value: 195 +/- 16%); format: organism-based; details: in vivo
Rattus norvegicus [30] = test: Hypocholesterolemic activity in Sprague-Dawley rat assessed as serum cholesterol level at 20 mg/kg/day, po administered via intubation measured on day 4 by Liebermann-Burchard method relative to control; format: functional; procedure, shortened: as §2

## CCCCCCCCCCCCCCC(C)=O
Rattus norvegicus [1]
  Activity: 92%
Rattus norvegicus [2]
  Activity: 96%
Rattus norvegicus [3]
  Activity: 69%
Rattus norvegicus [4]
  Activity: 67%
Rattus norvegicus [5]
  Activity: 58%
Rattus norvegicus [6]
  Activity: 26.6 g/day
Rattus norvegicus [7]
  Activity: 68%
Rattus norvegicus [8]
  Activity: 89%
Rattus norvegicus [9]
  Activity: 78%
Rattus norvegicus [10]
  Activity: 64%
Rattus norvegicus [11]
  Activity: Non-toxic
Rattus norvegicus [12]
  Activity: 97%
Rattus norvegicus [13]
  Activity: Non-toxic
Rattus norvegicus [14]
  Activity: 95%
Rattus norvegicus [15]
  Activity: 101%
Rattus norvegicus [16]
  Activity: 244%
Rattus norvegicus [17]
  Activity: 74%
Rattus norvegicus [18]
  Activity: 80%
Rattus norvegicus [19]
  Activity: 75%
Rattus norvegicus [20]
  Activity: 101%
Rattus norvegicus [21]
  Activity: 120%
Rattus norvegicus [22]
  Activity: 18%
Rattus norvegicus [23]
  Activity: 25.6 g/day
Rattus norvegicus [24]
  Activity: 116%
Rattus norvegicus [25]
  Activity: Non-toxic
Rattus norvegicus [26]
  Activity: 0.24%
Rattus norvegicus [27]
  Activity: 0.86%
Rattus norvegicus [28]
  Activity: 93%
Rattus norvegicus [29]
  Activity: 228%
Rattus norvegicus [30]
  Activity: 74%
